esBAF inh – blocks esBAF chromatin remodeling in mouse ES cells; Bmi1-luciferase knock-in reporter, 24 h; 100% = twice the neutral-well signal; reporter increase, % at 12.5 µM; 2% of 350,000 active; in the data active = activation above about 40%;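 also: a rise in the Bmi1 reporter signal indicates esBAF inhibition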
SMARCA2 act – activators of SMARCA2 function | AID 652017 | MG213 cells, MMTV-luciferase reporter, dexamethasone, overnight | activation, % at 9.1 µM | 1% of 370,000 active; in the data active = activation above about 7.8%
ASAP1 inh – inhibitors of human ASAP1 ArfGAP activity. Q9ULH1. ASAP1-stimulated ARF1 GTP hydrolysis, GDP FP detection. inhibition, % at 16.5 µM. 0.19% of 360,000 active; in the data active = inhibition above about 25%
Target sequence (Q9ULH1 325-724 limits assumed): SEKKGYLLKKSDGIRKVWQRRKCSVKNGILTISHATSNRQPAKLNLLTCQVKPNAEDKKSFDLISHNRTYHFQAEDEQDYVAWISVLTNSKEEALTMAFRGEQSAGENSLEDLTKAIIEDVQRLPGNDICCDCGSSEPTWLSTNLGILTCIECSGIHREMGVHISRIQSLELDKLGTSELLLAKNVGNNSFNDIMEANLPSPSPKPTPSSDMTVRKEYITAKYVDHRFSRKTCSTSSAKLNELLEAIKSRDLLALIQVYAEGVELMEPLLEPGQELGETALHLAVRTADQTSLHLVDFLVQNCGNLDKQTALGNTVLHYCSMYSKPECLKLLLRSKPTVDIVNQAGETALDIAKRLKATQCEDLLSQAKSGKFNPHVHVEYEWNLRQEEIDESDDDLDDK
ARFGAP1 inh – inhibits rat ARF GTPase activating protein 1; Q62848; Arfgap1-stimulated ARF1 GTP hydrolysis, GDP FP detection; inhibition, % at 16.5 µM; 0.26% of 360,000 active; AID 651572;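 active = inhibition above a per-plate limit, mean inhibition of low control wells plus 3 SD, cut at about 25% in these data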
Target sequence (Q62848 1-136 limits assumed): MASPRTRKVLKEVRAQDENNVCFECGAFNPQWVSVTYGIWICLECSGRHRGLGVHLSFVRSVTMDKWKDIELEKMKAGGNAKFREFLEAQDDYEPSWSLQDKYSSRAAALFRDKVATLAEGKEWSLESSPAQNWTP
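system = rat Arfgap1 catalytic domain, aa 1-136 | technique = FP, GDP Alexa 633 tracer displaced from anti-GDP antibody, 620/688 nm | compound = one concentration, 16.5 µM, DMSO 1.26% | medium = HEPES-based buffer, pH 7.5 | timing = compound-enzyme preincubation 20 min, reaction 120 min, detection 60 min, 25 °C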
Large screens that a line does not name were inactive. An excerpt weighted towards active compounds, which were near 2.6% of everything screened.

O=C(Nc1nc2c(F)cc(F)cc2s1)c1ccc([N+](=O)[O-])o1	esBAF inh 57
CO[C@@H]1CN(C)C(=O)c2ccc(NC(=O)c3cnccn3)cc2OC[C@@H](C)N(C(C)=O)C[C@H]1C	none (no result: SMARCA2 act, ASAP1 inh, ARFGAP1 inh)
C[C@H]1CN([C@@H](C)CO)C(=O)c2cc(NC(=O)CCC(F)(F)F)ccc2O[C@H]1CN(C)S(=O)(=O)c1ccccc1	none (no result: SMARCA2 act, ASAP1 inh, ARFGAP1 inh)
COc1ccc(-c2ccn(-c3cccc(F)n3)n2)cc1	esBAF inh 54.4
Cc1ccc2oc(C(=O)N(Cc3ccncc3)CC3CCCO3)c(C)c2c1 (configuration not stated)	esBAF inh 57.9
O=C(COC(=O)c1ccc(O)cc1)c1ccc2c(c1)OCCO2	none
COc1ccc(Oc2nnc(C)c3ccccc23)cc1	esBAF inh 49.8
O=C(Nc1nnc(SCc2ccc(F)cc2)s1)C1=COCCO1	esBAF inh 48
COc1ccccc1S(=O)(=O)N[C@H]1CC[C@H](CC(=O)N2CCCCC2)O[C@H]1CO	none (no result: SMARCA2 act, ASAP1 inh, ARFGAP1 inh)
COC(=O)c1cccc(NC(=O)NC(=O)c2ccccc2Cl)c1	none (no result: esBAF inh)
C[C@@H]1CN([C@H](C)CO)S(=O)(=O)c2ccc(-c3ccccc3F)cc2O[C@@H]1CN(C)Cc1ccncc1	none (no result: SMARCA2 act, ASAP1 inh, ARFGAP1 inh)
Cc1cc(Cl)ccc1OCC(=O)N/N=C1\CCCc2ccccc21	none
O=C(C[C@@H]1C[C@@H]2c3cc(NC(=O)c4cccnc4)ccc3O[C@@H]2[C@H](CO)O1)NCC1CC1	none (no result: SMARCA2 act, ASAP1 inh, ARFGAP1 inh)
COc1cccc(-c2nc3ccc(C(=O)NC(C)Cc4cccnc4)cc3o2)c1 (configuration not stated)	esBAF inh 54
CC(C)(C)C(=O)Nc1ccc(C(=O)OC2CCCCC2)cc1	esBAF inh 63.6 (no result: SMARCA2 act, ASAP1 inh, ARFGAP1 inh)
CCN(CC)c1ccc(Nc2nc(-c3cccnc3)cs2)cc1	esBAF inh 59.5
COc1ccccc1N1CCN(/N=C/c2ccc(Cl)c([N+](=O)[O-])c2)CC1	esBAF inh 43.8
CO[C@@H]1CN(C)C(=O)c2ccc(NS(C)(=O)=O)cc2OC[C@H](C)N(CC2CCOCC2)C[C@H]1C	none (no result: SMARCA2 act, ASAP1 inh, ARFGAP1 inh)
O=C(Nc1ccc2c(c1)CCCN2C(=O)c1ccccc1)c1ccccc1	esBAF inh 46.1
CCc1cc2c(=O)c(-c3cscn3)coc2cc1O	esBAF inh 90
CC(=O)c1ccc(NC(=O)c2ccc3nc(C)sc3c2)cc1	esBAF inh 48.8
CC=Cc1ccc2n(c1=O)C[C@@H]1[C@@H](CO)[C@H](C(=O)NCC(F)(F)F)[C@H]2N1C(=O)CC (mixture of isomers)	none (no result: SMARCA2 act, ASAP1 inh, ARFGAP1 inh)
COc1ccc(N=Nc2nc3ccc(Br)cc3n2C)cc1	esBAF inh 52
C[C@@H]1CCCCO[C@H](CN(C)S(=O)(=O)c2cn(C)cn2)[C@@H](C)CN([C@H](C)CO)C(=O)c2cc(NC(=O)Nc3ccc(C(F)(F)F)cc3)ccc2O1	none (no result: SMARCA2 act, ASAP1 inh, ARFGAP1 inh)
CN1C(=O)CSc2ccc(NC(=O)N3CCc4ccccc43)cc21	esBAF inh 93.7
COc1ccc(C2CC(c3ccncc3)=NN2c2ccc(S(N)(=O)=O)cc2)cc1 (configuration not stated)	esBAF inh 83
COCc1nc2ccccc2n1Cc1ccc(Br)cc1	esBAF inh 49.6
CCOC(=O)c1cc(-c2ccc(OC)cc2)n[nH]1	esBAF inh 69.8
Nc1nc(SCC(=O)N2CCc3ccccc3C2)[nH]c(=O)c1-c1ccccc1	esBAF inh 56
COc1cccc2cc(C(=O)NCc3ccccc3Br)c(=O)oc12	esBAF inh 41
COc1ccc(-c2ccc3c(c2)[C@H]2[C@H](CCN2C(=O)Cc2cccnc2)[C@@H](CO)N3C)cc1	none (no result: SMARCA2 act, ASAP1 inh, ARFGAP1 inh)
COc1ccc(NC(=O)Cn2nnc(-c3ccccc3NC(=O)c3ccco3)n2)cc1	none (no result: esBAF inh)
C[C@H]1CN([C@@H](C)CO)C(=O)Cc2cc(NC(=O)Nc3ccc(F)cc3)ccc2O[C@@H]1CN(C)C(=O)Nc1ccc(F)cc1	none (no result: SMARCA2 act, ASAP1 inh, ARFGAP1 inh)
O=C(O)CCC(=O)N1N=C(c2c(-c3ccccc3)c3cc(Cl)ccc3[nH]c2=O)CC1c1ccco1 (configuration not stated)	none (no result: esBAF inh)
COc1cccc(CC2(CO)CCN(Cc3ccc4cccc(F)c4n3)CC2)c1	none (no result: esBAF inh)
O=C1N=C(N2CCOCC2)S/C1=C1\C(=O)N(Cc2ccccc2)c2ccccc21	esBAF inh 52
Nc1nc2ccc(C(=O)Nc3ccc(N4CCOCC4)cc3)cc2s1	esBAF inh 51.4
COc1c(C(=O)Nc2nnc(C3CC3)s2)csc1Cl	esBAF inh 47.7
CSc1ccccc1NC(=O)COc1ccc2c(c1)OCO2	none
Cc1ccc(/C=C/C(=O)Nc2ccc([N+](=O)[O-])cc2)o1	esBAF inh 64
C[C@H]1CN([C@@H](C)CO)C(=O)Cc2cc(NS(=O)(=O)c3ccccc3)ccc2O[C@@H]1CN(C)Cc1ccncc1	none (no result: SMARCA2 act, ASAP1 inh, ARFGAP1 inh)
CC(=O)N1N=C(c2ccc(Cl)cc2)CC1c1ccc([N+](=O)[O-])cc1 (configuration not stated)	none
CCOC(=O)Nc1ccc(OC)c([N+](=O)[O-])c1	none
CCCCSc1nc2c([nH]1)c(=S)n(C)c(=O)n2C	none (no result: esBAF inh)
Cc1nc2cc(C(=O)O)ccc2s1	esBAF inh 73.2
Cc1cc(C=C(C#N)C#N)c(C)n1-c1ccccc1	esBAF inh 45.8
CCn1c(SCC(=O)Nc2nc(-c3ccc(C)cc3)cs2)nnc1-c1ccccc1	none
COCCn1c(COc2ccc(OC)cc2)nc2ccccc21	none
OC(c1ccc(F)cc1)c1nc(-c2ccc(F)c(Cl)c2)cs1 (configuration not stated)	none
N=C1C(c2nc3ccccc3s2)=C(O)CN1Cc1ccco1	esBAF inh 53
O=C(CCC1CCCCC1)Nc1ccccc1O	esBAF inh 42
COc1ccc(CC(=O)Nc2cccc3c2CCCC3)cc1	none
O=C(O)c1ccc(N/N=C/C=C/c2ccccc2[N+](=O)[O-])cc1	esBAF inh 78.7
COc1ccc(-c2nnc3c4ccccc4c(C)nn23)cc1	esBAF inh 72.0
Cc1cc(=O)oc2cc(NC(=O)c3cc(F)ccc3F)ccc12	esBAF inh 53
Cn1c(SCc2ccccc2Cl)nnc1-c1cnccn1	esBAF inh 68
CN(C)S(=O)(=O)Oc1cccc(C(=O)Nc2ccc(Cl)c(Cl)c2)c1	esBAF inh 72.2
Cc1ccnc(Nc2nc(-c3sc(C)nc3C)cs2)c1	esBAF inh 43.0

Screening results deposited in PubChem BioAssay by several laboratories.
